In ChEMBL document CHEMBL2385076, “Discovery of 2-((1H-benzo[d]imidazol-1-yl)methyl)-4H-pyrido[1,2-a]pyrimidin-4-ones as novel PKM2 activators” (Bioorg Med Chem Lett, 2013):
≈ marks a conversion by molar mass, not a printed value. Calls of active or inactive are those of the source. The rule behind the calls is not given here.

Key:
[1] = species: Homo sapiens; test: Binding affinity to sodium channel site 2 (unknown origin) by radioligand binding assay
In short: (§1)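 CEREP panel binding measured by displacement of an antagonist radioligand.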

[2] = target: Mu-type opioid receptor (Homo sapiens) (UniProt P35372); test: Binding affinity to human mu opioid receptor by radioligand binding assay
In short: (§2)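 CEREP panel binding measured by displacement of an agonist radioligand.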

[3] = target: D(1A) dopamine receptor (Homo sapiens) (UniProt P21728); test: Binding affinity to human dopamine D1 receptor by radioligand binding assay; in short: as §1
[4] = target: Serine/threonine-protein kinase mTOR (Homo sapiens) (UniProt P42345); test: Inhibition of mTOR (unknown origin)
[5] = target: Phosphatidylinositol 4-phosphate 3-kinase C2 domain-containing subunit alpha (Homo sapiens) (UniProt O00443); test: Inhibition of PIK3C2A (unknown origin)
[6] = target: Tyrosine-protein kinase ZAP-70 (Homo sapiens) (UniProt P43403); test: Inhibition of ZAP70 (unknown origin)
[7] = target: Serine/threonine-protein kinase TAO2 (Homo sapiens) (UniProt Q9UL54); test: Inhibition of TAOK2 (unknown origin)
[8] = target: Serine/threonine-protein kinase 3 (Homo sapiens) (UniProt Q13188); test: Inhibition of STK3 (unknown origin)
[9] = target: Serine/threonine-protein kinase pim-2 (Homo sapiens) (UniProt Q9P1W9); test: Inhibition of PIM2 (unknown origin)
[10] = target: High affinity nerve growth factor receptor (Homo sapiens) (UniProt P04629); test: Inhibition of NTRK1 (unknown origin)
[11] = target: Serine/threonine-protein kinase PAK 4 (Homo sapiens) (UniProt O96013); test: Inhibition of PAK4 (unknown origin)
[12] = target: Serine/threonine-protein kinase Nek2 (Homo sapiens) (UniProt P51955); test: Inhibition of NEK2 (unknown origin)
[13] = target: Serine/threonine-protein kinase 26 (Homo sapiens) (UniProt Q9P289); test: Inhibition of MST4 (unknown origin)
[14] = target: Myosin light chain kinase 2, skeletal/cardiac muscle (Homo sapiens) (UniProt Q9H1R3); test: Inhibition of MYLK2 (unknown origin)
[15] = target: Hepatocyte growth factor receptor (Homo sapiens) (UniProt P08581); test: Inhibition of cMet (unknown origin)
[16] = target: MAP kinase-activated protein kinase 2 (Homo sapiens) (UniProt P49137); test: Inhibition of MAPKAPK2 (unknown origin)
[17] = target: Mitogen-activated protein kinase 1 (Homo sapiens) (UniProt P28482); test: Inhibition of MAPK1 (unknown origin)
[18] = target: Tyrosine-protein kinase Lck (Homo sapiens) (UniProt P06239); test: Inhibition of LCK (unknown origin)
[19] = target: Vascular endothelial growth factor receptor 2 (Homo sapiens) (UniProt P35968); test: Inhibition of KDR (unknown origin)
[20] = target: Ephrin type-A receptor 2 (Homo sapiens) (UniProt P29317); test: Inhibition of EPHA2 (unknown origin)
[21] = target: Fibroblast growth factor receptor 1 (Homo sapiens) (UniProt P11362); test: Inhibition of FGFR1 (unknown origin)
[22] = target: Serine/threonine-protein kinase Chk1 (Homo sapiens) (UniProt O14757); test: Inhibition of CHEK1 (unknown origin)
[23] = target: Calcium/calmodulin-dependent protein kinase type II subunit alpha (Homo sapiens) (UniProt Q9UQM7); test: Inhibition of CAMK2A (unknown origin)
[24] = Kinetic solubility of the compound at pH 7.4; assay type: physicochemical; settings: buffer, read-out: Kinetic_solubility
[25] = system: HT-29; test: Antiproliferative activity against human HT-29 cells at 10 uM after 5 days; assay type: functional; settings: HT-29, 120 h
In short: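 Cells plated in Optimem-GlutaMax medium and cultured overnight before exposure to 10 µM compound. Viability measured with CytoTox-Glo after 5 days of treatment.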

[26] = species: Rattus norvegicus; test: Binding affinity to central-type benzodiazepine receptor in rat cerebral cortex; assay type: tissue-based
[27] = target: 5-hydroxytryptamine receptor 2B (Homo sapiens) (UniProt P41595); test: Binding affinity to human 5-HT2B receptor by radioligand binding assay; in short: as §2
[28] = target: Sodium-dependent noradrenaline transporter (Homo sapiens) (UniProt P23975); test: Binding affinity to human norepinephrine transporter by radioligand binding assay; in short: as §1
[29] = target: 3-phosphoinositide-dependent protein kinase 1 (Homo sapiens) (UniProt O15530); test: Inhibition of PDK1 (unknown origin)
[30] = target: Casein kinase I isoform alpha (Homo sapiens) (UniProt P48729); test: Inhibition of CSNK1A1 (unknown origin)
Sequence of Casein kinase I isoform alpha (Homo sapiens) (P48729 whole entry, looked up, canonical isoform): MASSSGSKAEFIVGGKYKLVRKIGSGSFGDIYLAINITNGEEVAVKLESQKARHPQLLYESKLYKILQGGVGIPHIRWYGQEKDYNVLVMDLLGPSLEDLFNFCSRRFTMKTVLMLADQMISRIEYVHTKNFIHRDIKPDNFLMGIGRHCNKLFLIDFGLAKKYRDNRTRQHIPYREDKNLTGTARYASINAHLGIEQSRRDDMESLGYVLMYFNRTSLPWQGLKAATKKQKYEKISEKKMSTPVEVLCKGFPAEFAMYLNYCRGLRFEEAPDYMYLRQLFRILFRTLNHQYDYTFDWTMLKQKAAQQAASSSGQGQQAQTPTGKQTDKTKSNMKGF

Sequence of 5-hydroxytryptamine receptor 2B (Homo sapiens) (P41595 whole entry): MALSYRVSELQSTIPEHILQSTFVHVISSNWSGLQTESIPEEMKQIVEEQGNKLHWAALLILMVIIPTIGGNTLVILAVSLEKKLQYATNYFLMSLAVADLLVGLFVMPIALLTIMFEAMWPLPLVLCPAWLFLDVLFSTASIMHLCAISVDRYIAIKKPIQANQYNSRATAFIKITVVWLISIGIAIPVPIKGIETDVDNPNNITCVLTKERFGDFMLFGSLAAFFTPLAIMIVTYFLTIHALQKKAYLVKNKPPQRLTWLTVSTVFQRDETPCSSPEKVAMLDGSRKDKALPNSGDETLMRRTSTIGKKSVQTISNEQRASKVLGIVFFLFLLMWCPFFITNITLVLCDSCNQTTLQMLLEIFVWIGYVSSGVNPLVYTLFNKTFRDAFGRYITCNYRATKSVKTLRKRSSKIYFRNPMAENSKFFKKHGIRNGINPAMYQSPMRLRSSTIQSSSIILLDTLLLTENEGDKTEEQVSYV
Sequence of Serine/threonine-protein kinase PAK 4 (Homo sapiens) (O96013 whole entry, looked up): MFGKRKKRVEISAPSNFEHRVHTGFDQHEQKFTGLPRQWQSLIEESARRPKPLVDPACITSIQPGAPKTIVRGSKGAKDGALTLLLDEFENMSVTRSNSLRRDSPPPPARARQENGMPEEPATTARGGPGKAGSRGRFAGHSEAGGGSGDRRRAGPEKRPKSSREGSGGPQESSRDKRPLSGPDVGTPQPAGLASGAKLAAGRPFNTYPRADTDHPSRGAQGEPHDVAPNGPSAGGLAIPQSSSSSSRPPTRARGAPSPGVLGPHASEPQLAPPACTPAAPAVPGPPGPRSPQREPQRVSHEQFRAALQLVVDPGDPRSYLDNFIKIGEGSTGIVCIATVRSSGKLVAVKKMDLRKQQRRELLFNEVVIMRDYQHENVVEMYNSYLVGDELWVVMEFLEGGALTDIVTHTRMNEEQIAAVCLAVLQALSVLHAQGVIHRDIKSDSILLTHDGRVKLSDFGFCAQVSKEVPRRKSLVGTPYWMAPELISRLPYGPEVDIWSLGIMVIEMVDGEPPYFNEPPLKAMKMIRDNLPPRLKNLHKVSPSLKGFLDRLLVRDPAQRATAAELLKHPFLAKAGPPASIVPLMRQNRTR
Sequence of MAP kinase-activated protein kinase 2 (Homo sapiens) (P49137 whole entry, looked up): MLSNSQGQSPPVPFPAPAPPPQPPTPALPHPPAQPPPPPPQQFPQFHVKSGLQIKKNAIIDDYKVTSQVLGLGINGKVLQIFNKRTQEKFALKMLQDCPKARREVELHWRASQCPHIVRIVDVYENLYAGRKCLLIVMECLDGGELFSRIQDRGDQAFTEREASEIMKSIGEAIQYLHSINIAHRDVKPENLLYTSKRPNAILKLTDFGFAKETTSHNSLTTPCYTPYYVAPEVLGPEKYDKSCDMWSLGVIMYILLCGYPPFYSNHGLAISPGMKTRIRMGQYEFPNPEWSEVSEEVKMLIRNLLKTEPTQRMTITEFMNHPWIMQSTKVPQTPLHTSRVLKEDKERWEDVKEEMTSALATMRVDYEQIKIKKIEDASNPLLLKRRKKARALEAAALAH
Sequence of Serine/threonine-protein kinase Chk1 (Homo sapiens) (O14757 whole entry): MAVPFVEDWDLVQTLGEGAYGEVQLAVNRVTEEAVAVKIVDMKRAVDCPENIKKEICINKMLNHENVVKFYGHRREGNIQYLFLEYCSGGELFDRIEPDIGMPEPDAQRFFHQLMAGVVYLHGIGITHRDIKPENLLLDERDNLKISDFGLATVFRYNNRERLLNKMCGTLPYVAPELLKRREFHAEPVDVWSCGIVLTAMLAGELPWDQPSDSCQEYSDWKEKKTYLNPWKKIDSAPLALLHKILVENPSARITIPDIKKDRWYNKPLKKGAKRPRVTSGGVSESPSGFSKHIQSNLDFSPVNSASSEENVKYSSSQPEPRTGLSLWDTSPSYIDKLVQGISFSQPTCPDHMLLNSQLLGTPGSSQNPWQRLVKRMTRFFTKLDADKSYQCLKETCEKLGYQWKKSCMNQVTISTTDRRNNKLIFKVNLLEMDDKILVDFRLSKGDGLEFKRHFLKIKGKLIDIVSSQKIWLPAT
Sequence of 3-phosphoinositide-dependent protein kinase 1 (Homo sapiens) (O15530 whole entry, looked up, canonical isoform): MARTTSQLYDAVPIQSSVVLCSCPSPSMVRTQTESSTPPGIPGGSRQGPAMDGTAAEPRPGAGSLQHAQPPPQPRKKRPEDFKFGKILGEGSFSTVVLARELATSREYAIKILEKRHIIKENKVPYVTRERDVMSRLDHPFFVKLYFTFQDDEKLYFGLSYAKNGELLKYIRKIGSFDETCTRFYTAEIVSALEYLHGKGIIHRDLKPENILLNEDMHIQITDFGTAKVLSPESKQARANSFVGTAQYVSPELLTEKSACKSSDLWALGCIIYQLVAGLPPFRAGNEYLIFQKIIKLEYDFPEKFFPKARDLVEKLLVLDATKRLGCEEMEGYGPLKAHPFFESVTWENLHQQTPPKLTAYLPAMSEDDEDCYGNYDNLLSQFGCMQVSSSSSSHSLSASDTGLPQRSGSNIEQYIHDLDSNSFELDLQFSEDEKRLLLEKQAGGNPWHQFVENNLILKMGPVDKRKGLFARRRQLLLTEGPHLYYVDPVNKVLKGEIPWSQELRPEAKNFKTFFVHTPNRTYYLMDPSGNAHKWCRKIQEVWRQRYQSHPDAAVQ
Sequence of Tyrosine-protein kinase Lck (Homo sapiens) (P06239 2-509 limits assumed): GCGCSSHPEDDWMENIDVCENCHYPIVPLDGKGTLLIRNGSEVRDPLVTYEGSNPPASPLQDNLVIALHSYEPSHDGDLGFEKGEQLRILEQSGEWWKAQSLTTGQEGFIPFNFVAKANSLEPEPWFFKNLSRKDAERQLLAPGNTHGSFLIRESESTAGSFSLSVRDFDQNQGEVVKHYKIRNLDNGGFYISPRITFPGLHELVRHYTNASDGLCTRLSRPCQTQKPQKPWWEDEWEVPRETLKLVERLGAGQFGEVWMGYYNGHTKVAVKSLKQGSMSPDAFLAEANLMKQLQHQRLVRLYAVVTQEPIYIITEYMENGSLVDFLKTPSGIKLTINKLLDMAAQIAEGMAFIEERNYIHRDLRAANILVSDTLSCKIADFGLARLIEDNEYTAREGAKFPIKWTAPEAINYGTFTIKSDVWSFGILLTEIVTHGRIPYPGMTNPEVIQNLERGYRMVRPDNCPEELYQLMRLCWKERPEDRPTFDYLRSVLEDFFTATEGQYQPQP
Sequence of Serine/threonine-protein kinase TAO2 (Homo sapiens) (Q9UL54 whole entry): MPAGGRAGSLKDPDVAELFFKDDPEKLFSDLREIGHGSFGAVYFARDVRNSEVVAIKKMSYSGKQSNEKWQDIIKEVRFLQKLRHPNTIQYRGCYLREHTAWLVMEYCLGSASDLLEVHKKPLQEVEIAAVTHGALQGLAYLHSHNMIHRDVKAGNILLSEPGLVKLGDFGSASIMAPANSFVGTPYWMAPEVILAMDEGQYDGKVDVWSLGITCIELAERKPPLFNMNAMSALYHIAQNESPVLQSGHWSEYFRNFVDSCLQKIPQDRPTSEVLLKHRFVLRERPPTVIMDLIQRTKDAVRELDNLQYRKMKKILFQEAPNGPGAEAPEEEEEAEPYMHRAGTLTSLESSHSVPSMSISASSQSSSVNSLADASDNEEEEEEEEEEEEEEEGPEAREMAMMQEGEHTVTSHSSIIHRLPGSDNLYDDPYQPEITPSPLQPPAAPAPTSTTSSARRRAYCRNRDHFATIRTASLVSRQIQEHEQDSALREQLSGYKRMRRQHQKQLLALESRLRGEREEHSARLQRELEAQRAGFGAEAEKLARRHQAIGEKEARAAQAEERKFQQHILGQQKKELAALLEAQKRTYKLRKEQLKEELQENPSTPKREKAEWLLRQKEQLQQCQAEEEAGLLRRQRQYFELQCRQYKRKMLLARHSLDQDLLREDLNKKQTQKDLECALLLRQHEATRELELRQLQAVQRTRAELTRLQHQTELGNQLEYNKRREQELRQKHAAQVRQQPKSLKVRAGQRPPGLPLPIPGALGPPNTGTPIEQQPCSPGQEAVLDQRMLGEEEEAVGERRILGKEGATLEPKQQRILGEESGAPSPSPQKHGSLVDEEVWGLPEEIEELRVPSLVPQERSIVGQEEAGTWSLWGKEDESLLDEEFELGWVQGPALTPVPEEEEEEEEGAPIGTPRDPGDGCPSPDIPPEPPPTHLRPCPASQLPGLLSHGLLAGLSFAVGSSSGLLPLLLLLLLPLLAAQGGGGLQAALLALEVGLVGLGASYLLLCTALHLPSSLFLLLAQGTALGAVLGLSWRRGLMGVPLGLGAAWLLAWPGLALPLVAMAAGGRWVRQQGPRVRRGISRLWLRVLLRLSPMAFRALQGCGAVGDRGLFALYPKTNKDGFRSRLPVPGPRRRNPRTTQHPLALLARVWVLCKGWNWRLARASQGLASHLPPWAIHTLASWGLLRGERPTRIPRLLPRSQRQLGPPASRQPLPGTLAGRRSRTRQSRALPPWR
Sequence of Mitogen-activated protein kinase 1 (Homo sapiens) (P28482 whole entry): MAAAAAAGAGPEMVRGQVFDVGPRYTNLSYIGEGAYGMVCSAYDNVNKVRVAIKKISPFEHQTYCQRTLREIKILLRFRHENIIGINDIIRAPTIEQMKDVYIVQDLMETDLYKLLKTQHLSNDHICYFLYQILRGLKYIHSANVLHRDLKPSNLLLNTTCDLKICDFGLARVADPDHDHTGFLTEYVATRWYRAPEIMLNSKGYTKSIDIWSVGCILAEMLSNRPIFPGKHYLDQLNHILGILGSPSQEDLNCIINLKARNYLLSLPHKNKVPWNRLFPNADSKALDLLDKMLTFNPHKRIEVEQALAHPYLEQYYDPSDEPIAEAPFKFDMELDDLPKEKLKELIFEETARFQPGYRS

Activity [1]: inactive
Activity [2]: inactive
Activity [3]: inactive
inhibition [4]: inactive
inhibition [5]: inactive
inhibition [6]: inactive
inhibition [7]: inactive
inhibition [8]: inactive
inhibition [9]: inactive
inhibition [10]: inactive
inhibition [11]: inactive
inhibition [12]: inactive
inhibition [13]: inactive
inhibition [14]: inactive
inhibition [15]: inactive
inhibition [16]: inactive
inhibition [17]: inactive
inhibition [18]: inactive
inhibition [19]: inactive
inhibition [20]: inactive
inhibition [21]: inactive
inhibition [22]: inactive
inhibition [23]: inactive
solubility kinetic [24]: 178 µM (≈ 51.7 µg/mL)
Activity [26]: inactive
Activity [27]: inactive
Activity [28]: inactive
inhibition [29]: inactive
inhibition [30]: inactive
SMILES: Cc1cccc2nc(Cn3cnc4ccccc43)cc(=O)n12
inhibition at 10 µM [25]: 2.83%
